Activity calls are given as the source filed them. The calls are words filed in the database; no cut-off is given here.

From ChEMBL document CHEMBL4765342, “Substituted benzothiophene and benzofuran derivatives as a novel class of bone morphogenetic Protein-2 upregulators: Synthesis, anti-osteoporosis efficacies in ovariectomized rats and a zebrafish model, and ADME properties” (Eur J Med Chem, 2020) come the findings set out here.

A short description of data set [1]: in vitro. As to conditions: human, microsomes.
A short description of data set [2]: Permeability across apical to basolateral side in human Caco-2 cells assessed as […] yellow leakage at 10 uM incubated for 2 hrs LC-MS/MS analysis. Format: ADME, cell-based. As to conditions: caco-2, 2 h. In a few lines:
(§1)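 Caco-2 monolayers, apical to basolateral direction. Plates preincubated 30 min at 37 °C, then exposed to 10 µM compound for 2 h at 37 °C without shaking. Donor and receiver samples were quenched, centrifuged and measured by LC/MS/MS, in duplicate. Papp calculated from receiver concentration, area and time. Monolayer integrity checked by TEER and by Lucifer yellow leakage (30 min, 37 °C, ex 485/em 530 nm).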

Data set [3] is described as follows: in vitro. Conditions: human.
Data set [4] is described as follows: Permeability across apical to basolateral side in human Caco-2 cells assessed as transepithelial electrical resistance at 10 uM incubated for 2 hrs LC-MS/MS analysis. The data set is classed as ADME, cell-based. As to conditions: caco-2, 2 h. In a few lines:
as §1

Data set [5] can be described thus: Apparent permeability across apical to basolateral side in human Caco-2 cells at 10 uM incubated for 2 hrs LC-MS/MS analysis. As to conditions: for Papp A→B at 2 h, 10 µM: Caco-2. The data set is classed as ADME, cell-based. In outline:
as §1
Background: Passage across Caco-2 layers is used to estimate intestinal permeability.

A short description of data set [6]: Solubility in PBS buffer at pH 7.4 assessed as precipitation of compound at 10000 nM. The data set is classed as physicochemical. As to conditions: pH 7.4, 10 µM.
The nature of data set [7]: Solubility in PBS buffer at pH 7.4 assessed as precipitation of compound at 156.25 nM. Conditions: pH 7.4, 0.15625 µM. Format: physicochemical.
The nature of data set [8]: Solubility in PBS buffer at pH 7.4 assessed as precipitation of compound at 312.5 nM. Format: physicochemical. As to conditions: pH 7.4, 0.3125 µM.
A short description of data set [9]: Solubility in PBS buffer at pH 7.4 assessed as precipitation of compound at 1250 nM. The data set is classed as physicochemical. As to conditions: pH 7.4, 1.25 µM.
The nature of data set [10]: Solubility in PBS buffer at pH 7.4 assessed as precipitation of compound at 2500 nM. The data set is classed as physicochemical. Conditions: pH 7.4, 2.5 µM.
Data set [11] can be described thus: Solubility in PBS buffer at pH 7.4 assessed as precipitation of compound at 5000 nM. Format: physicochemical. As to conditions: pH 7.4, 5 µM.
The nature of data set [12]: Solubility in PBS buffer at pH 7.4 assessed as precipitation of compound at 625 nM. Format: physicochemical. As to conditions: pH 7.4, 0.625 µM.
A short description of data set [13]: Toxicity in Kunming mouse assessed as organism death administered orally for 3 days and observed for 17 days starting from drug administration. As to conditions: in vivo, po, 408 h, time 17 day.
The subject of data set [14] is Rattus norvegicus. As to the kind of experiment: Antiosteoporotic activity in Sprague-Dawley rat model of OVX-induced bone loss assessed as increase in trabecular bone mineral density at 30 mg/kg, ig administered for 3 months with 1 day break after 6 consecutive days administration. The data set is classed as functional, organism-based. In outline:
(§2)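 Female SD rats given bilateral ovariectomy (sham: fat tissue removed instead), adapted 1 week beforehand; dosing began on postoperative day 10, n = 10 per group. Test drugs as 3 mg/mL suspension by gavage; raloxifene hydrochloride at 0.5 mg/mL. Controls got water. Tetracycline 30 mg/kg ip 16 and 3 days before euthanasia. Tibia stained sections give trabecular morphology and TBV%. BMD of L4-6 measured by densitometry under pentobarbital 45 mg/kg anaesthesia. Reported as mean ± SD.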

In data set [15] the test system is Rattus norvegicus. As to the kind of experiment: Antiosteoporotic activity in Sprague-Dawley rat model of OVX-induced bone loss assessed as increase in trabecular bone volume at 30 mg/kg, ig administered for 3 months with 1 day break after 6 consecutive days administration. The data set is classed as functional, organism-based. In a few lines: as §2

As to `COCCc1ccc(OCC(O)CNC(C)C)cc1` (stereo unspecified) [METOPROLOL], the half-life at 0.5 h, 100 µM in [1] amounted to 159 min. Further, the results for the Activity in data set [2] and in data set [4] were 0.154% and 326 Ω·cm², respectively. For the same compound, the microsomal CLint at 0.5 h, 100 µM in [3] (liver microsomes) was 4.35 µL/min/mg. Further, the Papp A→B at 2 h, 10 µM in data set [5] was 32.6 ×10⁻⁶ cm/s.

Regarding `CN(C)CCCOC(=O)c1cc2cc3c(cc2s1)OCO3`, the solubility result in [6] is reported as “Insoluble”; in data set [7], “Soluble”; in [8], “Soluble”; in data set [9] it was “Insoluble”; in data set [10], “Insoluble”; in [11], “Insoluble”. Moreover, the solubility entry in [12] is “Soluble”.

For the compound `CCCCOC(=O)c1cc2ccc(OC)cc2s1`, the solubility result is given as “Insoluble” in data set [6]; “Soluble” in data set [7]; “Soluble” in data set [8]; “Insoluble” in data set [9]; “Insoluble” in data set [10]; “Insoluble” in data set [11]. For the same compound, the solubility entry in data set [12] is reported as “Insoluble”.

Regarding `COc1ccc2cc(C(=O)OCP(=O)(O)O)oc2c1`, the solubility result is “Insoluble” in data set [6]; “Soluble” in data set [7]; “Soluble” in data set [8]; “Soluble” in data set [9]; “Soluble” in [10]; “Soluble” in data set [11]. For the same compound, the solubility result in [12] is given as “Soluble”.

As for `COc1ccc2cc(C(=O)OCCP(=O)(O)O)oc2c1` [listing 1 of 2 here], the solubility result in [6], in data set [7], in [8], in [9], in data set [10] and in data set [11] was “Soluble” throughout. The solubility result in [12] is given as “Soluble”.

Take `O=C(OCCN1CCOCC1)c1cc2cc3c(cc2s1)OCO3` [listing 1 of 2 here]: the solubility result in data set [6] is on record as “Insoluble”; in data set [7] it was “Soluble”; in [8], “Soluble”; in data set [9], “Soluble”; in [10], “Insoluble”; in data set [11], “Insoluble”. Besides, in data set [12], the solubility entry is reported as “Soluble”.

Take `COc1ccc2cc(C(=O)OCCN3CCOCC3)oc2c1`: the solubility result in data set [6] is listed as “Insoluble”; in [7] it was “Soluble”; in [8], “Soluble”; in data set [9] it was “Soluble”; in data set [10], “Soluble”; in [11], “Soluble”. The solubility entry in [12] is on record as “Soluble”.

For `CS(=O)(=O)O.O=C(OCCN1CCOCC1)c1cc2cc3c(cc2s1)OCO3`, the LD50 in data set [13] is on record as > 500 mg/kg/day.

Compound `O=C(O)Cc1ccccc1Nc1c(Cl)cccc1Cl` [DICLOFENAC] came in with a microsomal CLint at 0.5 h, 100 µM in data set [3] (microsomes) of 197 µL/min/mg.

Take `CCOC(=O)c1cc2cc3c(cc2s1)OCO3`: the solubility result in [6] is reported as “Insoluble”; in data set [7] it was “Soluble”; in data set [8], “Insoluble”; in data set [9], “Insoluble”; in data set [10], “Insoluble”; in data set [11], “Insoluble”. Besides, the solubility result in data set [12] was “Insoluble”.

On to `CCOC(=O)c1cc2ccc(OC)cc2s1`, for which the solubility entry in data set [6], in data set [7], in data set [8], in data set [9], in data set [10] and in data set [11] was “Insoluble” each time. Further, the solubility entry in data set [12] is recorded as “Insoluble”.

For the compound `CN(C)CCCOc1nn(Cc2ccccc2)c2ccccc12` [BENZYDAMINE], the half-life at 0.5 h, 100 µM in data set [1] amounted to 43.1 min. Further, the microsomal CLint at 0.5 h, 100 µM in data set [3] (microsomes) came out at 16.1 µL/min/mg.

The compound `CCOc1ccc(NC(C)=O)cc1` [PHENACETIN] registered a half-life at 0.5 h, 100 µM in [1] of 26.5 min. In data set [3] (liver microsomes), the microsomal CLint at 0.5 h, 100 µM is 26.2 µL/min/mg.

With `O=C(OCCN1CCOCC1)c1cc2cc3c(cc2s1)OCO3` [listing 2 of 2 here], the result in data set [14] and in data set [15] was Active.

As for `COc1ccc2cc(C(=O)OCCN(C)C)oc2c1`, the solubility entry was “Insoluble” in data set [6]; “Soluble” in [7]; “Soluble” in [8]; “Soluble” in data set [9]; “Soluble” in data set [10]; “Soluble” in data set [11]. Also, the solubility entry in data set [12] is listed as “Soluble”.

Turning to `CC[C@H]1OC(=O)[C@H](C)[C@@H](O[C@H]2C[C@@](C)(OC)[C@@H](O)[C@H](C)O2)[C@H](C)[C@@H](O[C@@H]2O[C@H](C)C[C@H](N(C)C)[C@H]2O)[C@](C)(O)C[C@@H](C)C(=O)[C@H](C)[C@@H](O)[C@]1(C)O` [ERYTHROMYCIN], the Activity is 0.137% in [2] and 396 Ω·cm² in data set [4]. Moreover, in [5] (caco-2, 2 h, 10 µM), the Papp is on record as 0.0324 10^-6 cm/s.

With `COc1ccc2cc(C(=O)OCCCN(C)C)sc2c1.CS(=O)(=O)O`, in data set [13], the LD50 is > 500 mg/kg/day.

Take `COc1ccc2cc(C(=O)OCCCN(C)C)oc2c1`: the solubility entry in data set [6] is listed as “Insoluble”; in data set [7], “Soluble”; in data set [8] it was “Soluble”; in data set [9] it was “Soluble”; in [10], “Soluble”; in [11], “Soluble”. Besides, in [12], the solubility entry is “Soluble”.

For `COc1ccc2cc(C(=O)OCCP(=O)(O)O)oc2c1` [listing 2 of 2 here], the result in data set [14] and in data set [15] was Active.

As to `COc1ccc2cc(C(=O)OCCP(=O)([O-])[O-])oc2c1.[Na+].[Na+]`, the LD50 in data set [13] was > 500 mg/kg/day.

Turning to `COc1ccc2cc(C(=O)NCCN(C)C)oc2c1`, the solubility result in data set [6] was “Insoluble”; in data set [7] it was “Soluble”; in data set [8], “Soluble”; in data set [9] it was “Soluble”; in [10] it was “Soluble”; in data set [11], “Insoluble”. For the same compound, the solubility entry in data set [12] is reported as “Soluble”.

`CN(C)CCNC(=O)c1cc2cc3c(cc2s1)OCO3`: the solubility result in data set [6] is “Insoluble”; in [7], “Soluble”; in [8], “Soluble”; in data set [9], “Insoluble”; in [10], “Insoluble”; in data set [11] it was “Insoluble”. Besides, the solubility entry in data set [12] is “Soluble”.

As to `CN(C)CCOC(=O)c1cc2cc3c(cc2s1)OCO3`, the solubility result in data set [6] is “Insoluble”; in data set [7], “Soluble”; in data set [8] it was “Soluble”; in data set [9], “Soluble”; in data set [10], “Insoluble”; in data set [11] it was “Insoluble”. Moreover, in data set [12], the solubility result is “Soluble”.

For `COc1ccc2cc(C(=O)OCCN(C)C)oc2c1.CS(=O)(=O)O`, in data set [13], the LD50 is recorded as > 500 mg/kg/day.

For the compound `COc1ccc2cc(C(=O)OCCCN(C)C)sc2c1` [listing 1 of 2 here], the result in data set [14] and in data set [15] was Active.

In the case of `COc1ccc2cc(C(=O)N(C)CCN(C)C)oc2c1`, the solubility entry in [6] is listed as “Insoluble”; in data set [7], “Soluble”; in data set [8] it was “Soluble”; in data set [9] it was “Soluble”; in data set [10], “Soluble”; in [11], “Insoluble”. The solubility result in data set [12] is on record as “Soluble”.

Turning to `COc1ccc2cc(C(=O)OCCCN(C)C)sc2c1` [listing 2 of 2 here], the solubility result is listed as “Insoluble” in data set [6]; “Soluble” in data set [7]; “Soluble” in [8]; “Insoluble” in data set [9]; “Insoluble” in [10]; “Insoluble” in data set [11]. In addition, in data set [12], the solubility result is “Soluble”.

Turning to `CN/C(=N/CCSCc1nc[nH]c1C)NC#N` [CIMETIDINE], the Activity in [2] was 0.134%; in data set [4], 318 Ω·cm². Further, in [5], the apical-to-basolateral permeability (Papp A→B) at 2 h, 10 µM was determined as 0.679 ×10⁻⁶ cm/s.

The half-life is how long it takes for the measured level to halve. One may read the microsomal CLint as the rate of metabolic loss divided by the concentration. Higher therefore signals faster metabolism. For orientation: Papp A→B means the apparent permeability from the apical to the basolateral side of a cell layer. As a reminder, the LD50 is the dose expected to kill half of the subjects tested.
